Results published in ChEMBL document CHEMBL1153729, “Structurally diverse limonoids from the fruits of Swietenia mahagoni” (2009).
Calls of active or inactive are those of the source.

Tests used:
Candida albicans = assay: Antifungal activity against Candida albicans ATCC 1600 after 48 hrs; format: functional, organism-based
In short: (§1)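 Fungi grown in Sabouraud dextrose broth with compounds for 48 h at 37 °C. Blank cultures received a limited amount of DMSO. Amphotericin B, dissolved in DMSO, served as the positive control.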

[1] = tested on: Staphylococcus epidermidis; assay: Antibacterial activity against Staphylococcus epidermidis ATCC 12228 after 18 hrs; format: functional, organism-based
In short: (§2)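 Bacterial cells suspended in Mueller-Hinton broth at a final density of […]. Incubated aerobically with compounds in DMSO at 37 °C for 18 h, alongside DMSO-only blank cultures and an ofloxacin positive control. MIC taken as the lowest concentration giving complete inhibition of visible growth.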

Kocuria rhizophila = assay: Antibacterial activity against Micrococcus luteus ATCC 9341 after 18 hrs; format: functional; settings: DC2201; in short: as §2
Saccharomyces = assay: Antifungal activity against Saccharomyces sake ATCC 26421 after 48 hrs; format: functional, organism-based; in short: as §1
Shigella flexneri = assay: Antibacterial activity against Shigella flexneri ATCC 12022 after 18 hrs; format: functional, organism-based; in short: as §2
Nannizzia gypsea = assay: Antifungal activity against Microsporum gypseum ATCC 14683 after 48 hrs; format: functional, organism-based; in short: as §1
Staphylococcus aureus = assay: Antibacterial activity against Staphylococcus aureus ATCC 25923 after 18 hrs; format: functional, organism-based; in short: as §2
Pseudomonas aeruginosa = assay: Antibacterial activity against Pseudomonas aeruginosa ATCC 14502 after 18 hrs; format: functional, organism-based; in short: as §2
Escherichia coli = assay: Antibacterial activity against Escherichia coli ATCC 25922 after 18 hrs; format: functional, organism-based; in short: as §2
Bacillus subtilis = assay: Antibacterial activity against Bacillus subtilis ATCC 6633 after 18 hrs; format: functional, organism-based; in short: as §2
Trichophyton rubrum = assay: Antifungal activity against Trichophyton rubrum ATCC 10218 after 48 hrs; format: functional, organism-based; in short: as §1

Measured: Activity

C=C1[C@@H]2CC[C@@]3(C)[C@H](c4ccoc4)OC(=O)C[C@]13O[C@H]1CC(=O)C(C)(C)[C@H](CC(=O)OC)[C@]12C
inactive: all assays above

COC(=O)C[C@H]1C(C)(C)[C@H](OC(=O)C(C)C)[C@@H]2C=C3[C@H]([C@H](OC(C)=O)C[C@]4(C)[C@H]3CC(=O)O[C@H]4c3ccoc3)[C@@]1(C)C2=O
inactive: all assays above

COC(=O)C[C@H]1C(C)(C)[C@H](OC(C)=O)[C@]2(O)C=C3C4=CC(=O)O[C@@H](c5ccoc5)[C@]4(C)CC[C@@H]3[C@@]1(C)C2=O
inactive: all assays above

CC(=O)O[C@H]1C[C@@H](OC(C)=O)C(C)(C)[C@@H]2C[C@@H](O)[C@]3(C)[C@H](CC[C@@]4(C)[C@H](c5ccoc5)OC(=O)[C@H]5O[C@@]534)[C@@]12C
inactive: all assays above

COC(=O)C[C@H]1C(C)(C)[C@H](OC(=O)C(C)C)[C@]2(O)C=C3C4=CC(=O)O[C@@H](c5ccoc5)[C@]4(C)CC[C@@H]3[C@@]1(C)C2=O
inactive: all assays above

C=C1C2=CC(=O)O[C@@H](c3ccoc3)[C@]2(C)CC[C@@H]1[C@@]1(C)[C@@H](O)CC(=O)C(C)(C)[C@@H]1CC(=O)OC
inactive: all assays above

COC(=O)C[C@H]1C(C)(C)C(=O)[C@@H]2CC3C4=CC(=O)O[C@@H](c5ccoc5)[C@]4(C)CC[C@@H]3[C@@]1(C)C2=O (stereo partly drawn)
inactive: all assays above

COC(=O)C[C@H]1C(C)(C)[C@H](OC(C)=O)[C@@H]2C=C3[C@H]([C@H](OC(C)=O)C[C@]4(C)[C@H]3CC(=O)O[C@H]4c3ccoc3)[C@@]1(C)C2=O
inactive: all assays above
